Measurements pooled from the literature.
Each line is one published result; the experiments were not run side by side.
FGFR1: Fibroblast growth factor receptor 1 (FGFR1, Homo sapiens, UniProt P11362)
FGFR1 V561M: Fibroblast growth factor receptor 1 (FGFR1, Homo sapiens, UniProt P11362, V561M)

C/C=C/C(=O)NCc1ccc(-n2nc3c(=O)[nH]nc(N)c3c2-c2oc3ccc(C)cc3c2C)cc1  inhibition (FGFR1; enzyme activity, inhibitor, ELISA; 10 nM): 11.1%
CCC(=N\O)/C(C)=C/c1ccc(F)cc1  remaining binding (FGFR1; cell-free assay, competition with immobilised ligand; 1 µM): 100%
O=C1NC(=O)c2cc(Nc3ccc(F)cc3)c(Nc3ccc(F)cc3)cc21  remaining signal (FGFR1; cell-free assay; 0.5 µM): 92.1%
CCOc1cc(-c2nncn2C)ccc1Nc1ncc2cc(C)nc(NCC(C)(C)C)c2n1  inhibition (FGFR1; enzyme activity, inhibitor, FRET; 1 µM): < 15%
CNC(=O)c1cc(Oc2ccc(NC(=O)Nc3ccc(Cl)c(C(F)(F)F)c3)cc2)ccn1  inhibition (FGFR1 V561M; cell-free assay; 0.3 µM): 26%
Cc1noc([C@H]2C[C@@H](c3ccc(C(F)(F)F)cc3)CN(C(=O)N3CCS(=O)(=O)C3)C2)n1  remaining binding (FGFR1; cell-free assay, competition with immobilised ligand; 1 µM): 100%
COc1cc2nccc(Oc3ccc(NC(=O)c4c5n(n(-c6ccc(F)cc6)c4=O)CCCC5)cc3)c2cc1OC  inhibition (FGFR1; enzyme activity, inhibitor; 0.1 µM): -7%
Cc1ccc(NC(=O)c2ccc(C)c(C(F)(F)F)c2)cc1C#Cc1nn(C2CCC(O)CC2)c2ncnc(N)c12 (stereo not drawn)  remaining signal (FGFR1 V561M; cell-free assay; 10 µM): 40%
C=CC(=O)Nc1cc(Nc2nccc(Nc3cc(Cl)c(F)cc3C(C)(C)O)n2)c(OC)cc1N1CC[C@@H](N(C)C)C1  inhibition (FGFR1; enzyme activity, inhibitor; 1 µM): 3%
N#CCCc1ccc2c(c1)-c1[nH]c3ccc([N+](=O)[O-])cc3c1CC(=O)N2  remaining signal (FGFR1; cell-free assay; 0.5 µM): 91.9%
O=S(=O)(NC1CCC(c2cc(F)ccc2F)(S(=O)(=O)c2ccc(Cl)cc2)CC1)C(F)(F)F (stereo not drawn)  remaining binding (FGFR1; cell-free assay, competition with immobilised ligand; 1 µM): 100%
CC/C(=N\NC(=O)NCc1cccc(O)c1)c1ccc(O)c(C)c1O  inhibition (FGFR1; enzyme activity, inhibitor; 0.1 µM): 6.1%
COc1ccc(/C=C/C(=O)c2ccc(NC3=C(Cl)C(=O)c4ccccc4C3=O)cc2)cc1O  inhibition (FGFR1; enzyme activity, inhibitor, ADP detection; 1 µM): > 70%
Cc1cc(NC(=O)c2cccc3cc(-c4cccc5[nH]nc(N)c45)ccc23)ccc1F  activity vs control (FGFR1; enzyme activity, inhibitor; 0.1 µM): 95%
COc1cc2ncnc(Nc3ccc(Oc4ccccc4)cc3C)c2cc1OC  inhibition (FGFR1; enzyme activity, inhibitor; 1 µM): 5%
Cc1c[nH]c2nccc(Oc3c(F)cc(Nc4cc(Cl)nc(N)n4)cc3F)c12  remaining binding (FGFR1; cell-free assay, competition with immobilised ligand; 0.1 µM): 100%
Oc1cccc(-c2nc(N3CCOCC3)c3oc4ncccc4c3n2)c1  remaining signal (FGFR1; cell-free assay; 0.5 µM): 91.7%
CNc1cccc2cc(C(=O)Nc3ccc(C(=O)O)cc3)c(=O)[nH]c12  inhibition (FGFR1; enzyme activity, inhibitor; 10 µM): 9.9%
Cn1cc(Cl)c2c(Oc3c(F)cc(Nc4cc(Cl)nc(N)n4)cc3F)ccnc21  remaining binding (FGFR1; cell-free assay, competition with immobilised ligand; 0.1 µM): 100%
Oc1ccc(-c2nc(-c3ccncc3)c(-c3ccc(F)cc3)[nH]2)cc1  remaining signal (FGFR1; cell-free assay; 0.5 µM): 86.8%
Cc1ccc(C(=O)NCc2ccsc2)cc1C#Cc1cn(C(C)C)c2ncnc(N)c12  activity vs control (FGFR1; enzyme activity, inhibitor; 1 µM): 33%
CC(C)(O)c1cncc(-c2nc3ccc(F)cc3n2C2CC2)c1  remaining binding (FGFR1; cell-free assay, competition with immobilised ligand; 1 µM): 100%
Cc1ccc(C(=O)Nc2ccc(CN3CCN(C)CC3)c(C(F)(F)F)c2)cc1C#Cc1cnc2cccnn12  remaining signal (FGFR1; cell-free assay; 23.5 nM): 4.8%
CCC(=O)N[C@@H]1CC[C@H](C(=O)N(C)c2ccc(-c3nc4ccccc4o3)cc2)C1  remaining binding (FGFR1; cell-free assay, competition with immobilised ligand; 1 µM): 87%
C/C=C/C(=O)Nc1ccc(-n2nc3c(=O)[nH]nc(N)c3c2-c2oc3ccc(C)cc3c2C)cc1  inhibition (FGFR1; enzyme activity, inhibitor, ELISA; 10 nM): 20.2%
C[C@@H]1CCN(C(=O)CC#N)C[C@@H]1N(C)c1ncnc2[nH]ccc12  remaining signal (FGFR1; cell-free assay; 0.5 µM): 101%
CNCc1ccccc1-c1csc([C@H](C)Nc2nc(C)nc3cc(OC)c(OC)cc23)c1  remaining binding (FGFR1; cell-free assay, competition with immobilised ligand; 1 µM): 100%
